Measurements of several laboratories.
Each line is one published result; the experiments were not run side by side.
Target: Serine/threonine-protein kinase D1 (PRKD1, Homo sapiens, UniProt Q15139)

CNC(=O)c1cc(Oc2ccc(NC(=O)Nc3ccc(Cl)c(C(F)(F)F)c3)cc2)ccn1  inhibition (enzyme activity; inhibitor; 10 µM): 13%
Cn1c2ccccc2c2c3c(c4c5ccccc5n(CCC#N)c4c21)CNC3=O  remaining signal (cell-free assay; 0.5 µM): 17.3%
CN(c1ncccc1CNc1nc(Nc2ccc3c(c2)CC(=O)N3)ncc1C(F)(F)F)S(C)(=O)=O  inhibition (enzyme activity; inhibitor; 1 µM): 49%
FC(F)c1nc2ccccc2n1-c1nc(N2CCOCC2)nc(N2CCOCC2)n1  remaining activity (enzyme activity; inhibitor; 10 µM): 96%
c1ccc(CNc2nc(N3CCOc4ccccc43)nc3c2CCCC3)cc1  inhibition (target engagement in cells; inhibitor; chemoproteomics; 20 mM): -8.8%
CN([C@@H]1CCc2c(CC(=O)O)c3ccccc3n2C1)S(=O)(=O)c1ccc(F)cc1  remaining binding (cell-free assay; competition with immobilised ligand; 1 µM): 100%
O=C1Nc2ccc(Cl)cc2C1=Cc1cc(Cl)c(O)c(Cl)c1  remaining signal (cell-free assay; 0.5 µM): 91.5%
CCOc1cc(-c2nncn2C)ccc1Nc1ncc2cc(C)nc(NCC(C)(C)C)c2n1  inhibition (enzyme activity; inhibitor; FRET; 1 µM): 37%
O=C(NC[C@@H]1[C@H]2CN(C(=O)OCc3cc(C(F)(F)F)cc(C(F)(F)F)c3)C[C@@H]12)c1ccc2[nH]nnc2c1  remaining binding (cell-free assay; competition with immobilised ligand; 1 µM): 100%
COc1cc2ncnc(Nc3ccc(Oc4ccccc4)cc3C)c2cc1OC  inhibition (enzyme activity; inhibitor; 1 µM): 8%
Cn1cncc1C1=CN(c2ncnc3[nH]cnc23)CCS1  inhibition (enzyme activity; inhibitor; radiometric; 50 nM): 21.3%
COc1cc2ncnc(Nc3ccc(F)c(Cl)c3)c2cc1OCCCN1CCOCC1  remaining signal (cell-free assay; 0.5 µM): 85.4%
Oc1cccc(-c2nc(N3CCOCC3)c3oc4ncccc4c3n2)c1  remaining activity (enzyme activity; inhibitor; 10 µM): 120%
CC(C)(C)c1nc(-c2cccc(NS(=O)(=O)c3c(F)cccc3F)c2F)c(-c2ccnc(N)n2)s1  remaining activity (enzyme activity; inhibitor; radiometric; 1 µM): 33%
Cc1ccc(C(=O)Nc2ccc(CN3CCN(C)CC3)c(C(F)(F)F)c2)cc1C#Cc1cnc2cccnn12  remaining activity (enzyme activity; inhibitor; 23.5 nM): 91%
CCCCNc1ncc2c(-c3ccc(F)cc3)nn(C[C@H]3CC[C@H](N)CC3)c2n1  inhibition (target engagement in cells; inhibitor; chemoproteomics; 20 mM): 25%
CNc1cccc2cc(C(=O)Nc3ccc(C(=O)O)cc3)c(=O)[nH]c12  inhibition (enzyme activity; inhibitor; 10 µM): -3.9%
Nc1nc(NC2CCCCC2)sc1C(=O)c1ccccc1  remaining activity (enzyme activity; inhibitor; 10 µM): 35%
Cc1c(C(=O)O)cc(-c2ccc(C3CCNCC3)cc2)c2ccc(-c3ccc(C(F)(F)F)cc3)cc12  remaining binding (binding; competition with immobilised ligand; 1 µM): 100%
Nc1ncnc2occ(-c3ccc(NC(=O)Nc4cc(C(F)(F)F)ccc4F)cc3)c12  remaining signal (cell-free assay; inhibitor; 20 µM): 30%
O=C(Nc1ccc(Oc2ccc(F)cc2)cc1)N1CCc2ncccc2[C@H]1c1ccc(F)cc1  remaining binding (cell-free assay; competition with immobilised ligand; 1 µM): 94%
Cn1cnc(Br)c1C1=CN(c2ncnc3[nH]cnc23)CCS1  inhibition (enzyme activity; inhibitor; radiometric; 50 nM): 21.4%
CC(C)c1ccc(NC(=O)c2cccs2)c(-c2nc3ccccc3[nH]c2=O)c1  activity vs control (enzyme activity; inhibitor; 1 µM): 97%
Cc1c(NC(=O)c2cc(C(N)=O)nc3cc(F)ccc23)c(C(F)(F)F)nn1Cc1ccc(C(C)(C)C)cc1  remaining binding (cell-free assay; competition with immobilised ligand; 1 µM): 100%
FC(F)(F)Oc1cccc(-c2cnc3ccc(-c4ccncc4)nn23)c1  activity vs control (enzyme activity; inhibitor; radiometric; 1 µM): 106%
Nc1nc(Nc2ccccc2)sc1C(=O)c1c(F)cccc1F  remaining activity (enzyme activity; inhibitor; 10 µM): 46%
CC/C(=N\NC(=O)NCc1cccc(O)c1)c1ccc(O)c(C)c1O  inhibition (enzyme activity; inhibitor; 0.1 µM): -0.2%
Cc1cc(NC(=O)c2cccc3cc(-c4cccc5[nH]nc(N)c45)ccc23)ccc1F  activity vs control (enzyme activity; inhibitor; 0.1 µM): 76%
CCCCN(CCCC)C(=O)CN1C[C@H](c2cc(OC)c3c(c2)OCO3)[C@@H](C(=O)O)[C@@H]1CC(C)(C)CCC  remaining binding (cell-free assay; competition with immobilised ligand; 1 µM): 79.4%
Cc1ccc(Nc2nccc(N(C)c3ccc4c(C)n(C)nc4c3)n2)cc1S(N)(=O)=O  inhibition (enzyme activity; inhibitor; 10 µM): 23%
CC(=O)N1CCC(c2ccc(C(=O)NC3=NCCN3)cc2C(F)(F)F)CC1  remaining binding (cell-free assay; competition with immobilised ligand; 1 µM): 100%
O=C1NC(=O)c2cc(Nc3ccc(F)cc3)c(Nc3ccc(F)cc3)cc21  remaining signal (cell-free assay; 0.5 µM): 92.2%
CN(C(=O)c1ccccc1)c1cc(N(C)c2ccc3c(c2)CCc2ccc(C(=O)NCCN4CCOCC4)cc2C3=O)ccc1F  remaining binding (cell-free assay; competition with immobilised ligand; 1 µM): 86%
Cc1sc(C(=O)NC2COC2)cc1-n1cc(NC(=O)Nc2c(F)cccc2Cl)cn1  remaining activity (enzyme activity; inhibitor; 10 µM): 93.3%
